Measured values as given in ChEMBL document CHEMBL3232844, “Synthesis and structure activity relationships of schweinfurthin indoles” (2014).

Columns and labels:
Format in all cases: functional
NCI-H460 = assay: Cytotoxicity against human NCI-H460 cells
Outline: (§1)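 Tested in a 60-cell-line human tumor panel screen; the read-out is growth inhibition, reported as GI50 for each cell line.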

NCI-H23 = assay: Cytotoxicity against human NCI-H23 cells; outline: as §1
SK-MEL-5 = assay: Cytotoxicity against human SK-MEL-5 cells; outline: as §1
NCI-H322M = assay: Cytotoxicity against human NCI-H322M cells; outline: as §1
[1] = Cytotoxicity against human UO31 cells
Outline: (§2)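 Cell line run as part of the 60-cell-line screening panel; growth inhibition was reported as a GI50 for each line.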

HT-29 = assay: Cytotoxicity against human HT-29 cells; outline: as §1
K562 = assay: Cytotoxicity against human K562 cells; outline: as §1
SNB-75 = assay: Cytotoxicity against human SNB75 cells; outline: as §2
SN12C = assay: Cytotoxicity against human SN12C cells; outline: as §1
MDA-MB-435 = assay: Cytotoxicity against human MDA-MB-435 cells; outline: as §1
[2] = Cytotoxicity against human OVCAR5 cells; outline: as §1
SR = assay: Cytotoxicity against human SR cells; outline: as §2
M14 = assay: Cytotoxicity against human M14 cells; outline: as §1
PC-3 = assay: Cytotoxicity against human PC3 cells; outline: as §1
SF-295 = assay: Cytotoxicity against human SF295 cells; outline: as §1
[3] = Cytotoxicity against human EKVX cells; outline: as §1
U-251 = assay: Cytotoxicity against human U251 cells; outline: as §2
HCC 2998 = assay: Cytotoxicity against human HCC2998 cells; outline: as §1
SF-268 = assay: Cytotoxicity against human SF268 cells; outline: as §1
NCI-H226 = assay: Cytotoxicity against human NCI-H226 cells; outline: as §1
MOLT-4 = assay: Cytotoxicity against human MOLT4 cells; outline: as §1
[4] = Cytotoxicity against human OVCAR8 cells; conditions: OVCAR-8; outline: as §1
[5] = read-out: pLC50 (the source's name) (converted)

Q: For `COc1cc(/C=C/c2cc(OC)c3ccn(C)c3c2)cc2c1O[C@]1(C)CC[C@@H](O)C(C)(C)[C@H]1C2`, which GI50 (NCI-H460) is on record?
A: 1.07 µM

Q: And the CC50 (NCI-H460; [5])?
A: 61.7 µM

Q: And the TGI (NCI-H460; read-out: pTGI (converted))?
A: 12 µM

Q: What about the GI50 (NCI-H23) of the same compound?
A: 2.69 µM

Q: What about the CC50 (NCI-H23; [5]) of the same compound?
A: > 100 µM

Q: And the TGI (NCI-H23; read-out: pTGI (converted))?
A: 57.5 µM

Q: What about the GI50 (SK-MEL-5) of the same compound?
A: 0.513 µM

Q: What about the CC50 (SK-MEL-5; [5]) of the same compound?
A: 2.24 µM

Q: What about the TGI (SK-MEL-5; read-out: pTGI (converted)) of the same compound?
A: 1.07 µM

Q: What about the GI50 (NCI-H322M) of the same compound?
A: 18.2 µM

Q: And the CC50 (NCI-H322M; [5])?
A: > 100 µM

Q: What about the TGI (NCI-H322M; read-out: pTGI (converted)) of the same compound?
A: > 100 µM

Q: What about the GI50 ([1]; UO-31) of the same compound?
A: 0.501 µM

Q: And the LC50 ([1]; UO-31)?
A: > 100 µM

Q: And the TGI ([1]; UO-31, read-out: pTGI (converted))?
A: 3.02 µM

Q: What about the GI50 (HT-29) of the same compound?
A: 1.26 µM

Q: And the CC50 (HT-29; [5])?
A: 43.7 µM

Q: What about the TGI (HT-29; read-out: pTGI (converted)) of the same compound?
A: 5.62 µM

Q: And the GI50 (K562)?
A: 1 µM

Q: What about the CC50 (K562; [5]) of the same compound?
A: > 100 µM

Q: What about the TGI (K562; read-out: pTGI (converted)) of the same compound?
A: 33.1 µM

Q: What about the GI50 (SNB-75) of the same compound?
A: 0.363 µM

Q: And the CC50 (SNB-75; [5])?
A: > 100 µM

Q: What about the TGI (SNB-75; read-out: pTGI (converted)) of the same compound?
A: 11.5 µM

Q: What about the GI50 (SN12C) of the same compound?
A: 6.03 µM

Q: What about the LC50 (SN12C) of the same compound?
A: > 100 µM

Q: What about the TGI (SN12C; read-out: pTGI (converted)) of the same compound?
A: > 100 µM

Q: And the GI50 (MDA-MB-435)?
A: 1.02 µM

Q: What about the CC50 (MDA-MB-435; [5]) of the same compound?
A: 91.2 µM

Q: And the TGI (MDA-MB-435; read-out: pTGI (converted))?
A: 20.9 µM

Q: And the GI50 ([2]; OVCAR-5)?
A: 4.57 µM

Q: And the CC50 ([2]; OVCAR-5, read-out: pLC50 (the source's name) (converted))?
A: > 100 µM

Q: What about the TGI ([2]; OVCAR-5, read-out: pTGI (converted)) of the same compound?
A: 38 µM

Q: What about the GI50 (SR) of the same compound?
A: 0.513 µM

Q: And the CC50 (SR; [5])?
A: > 100 µM

Q: What about the TGI (SR; read-out: pTGI (converted)) of the same compound?
A: > 100 µM

Q: What about the GI50 (M14) of the same compound?
A: 0.575 µM

Q: And the CC50 (M14; [5])?
A: 45.7 µM

Q: And the TGI (M14; read-out: pTGI (converted))?
A: 16.6 µM

Q: What about the GI50 (PC-3) of the same compound?
A: 0.692 µM

Q: And the LC50 (PC-3)?
A: > 100 µM

Q: And the TGI (PC-3; read-out: pTGI (converted))?
A: 83.2 µM

Q: And the GI50 (SF-295; read-out: GI50)?
A: 0.17 µM

Q: What about the GI50 (SF-295; read-out: pGI50 (converted)) of the same compound?
A: 0.17 µM

Q: And the CC50 (SF-295; [5])?
A: 7.08 µM

Q: And the TGI (SF-295; read-out: pTGI (converted))?
A: 0.537 µM

Q: What about the GI50 [3] of the same compound?
A: 1.58 µM

Q: What about the TGI ([3]; read-out: pTGI (converted)) of the same compound?
A: 49 µM

Q: What about the GI50 (U-251) of the same compound?
A: 0.355 µM

Q: What about the CC50 (U-251; [5]) of the same compound?
A: 69.2 µM

Q: And the TGI (U-251; read-out: pTGI (converted))?
A: 15.5 µM

Q: And the GI50 (HCC 2998)?
A: 5.25 µM

Q: And the CC50 (HCC 2998; [5])?
A: 75.9 µM

Q: And the TGI (HCC 2998; read-out: pTGI (converted))?
A: 25.1 µM

Q: And the GI50 (SF-268)?
A: 2.09 µM

Q: And the CC50 (SF-268; [5])?
A: > 100 µM

Q: And the TGI (SF-268; read-out: pTGI (converted))?
A: 69.2 µM

Q: And the GI50 (NCI-H226)?
A: 6.03 µM

Q: What about the TGI (NCI-H226; read-out: pTGI (converted)) of the same compound?
A: > 100 µM

Q: And the GI50 (MOLT-4)?
A: 0.437 µM

Q: And the CC50 (MOLT-4; [5])?
A: > 100 µM

Q: And the TGI (MOLT-4; read-out: pTGI (converted))?
A: 8.51 µM

Q: And the GI50 [4]?
A: 9.33 µM
